In article PMC3739880 (The FASEB Journal, 2011):

What was measured:
[1] = biological target: T1, S. cerevisiae Ddi1 (Saccharomyces cerevisiae, UniProt P40087); assay: Proteinase inhibitor assay; type: cell-based; settings: for inhibition at 25 µM: read-out: Y16141 Ddi1, Inhibition at 25 μM (%)
T1 sequence (P40087 1-428): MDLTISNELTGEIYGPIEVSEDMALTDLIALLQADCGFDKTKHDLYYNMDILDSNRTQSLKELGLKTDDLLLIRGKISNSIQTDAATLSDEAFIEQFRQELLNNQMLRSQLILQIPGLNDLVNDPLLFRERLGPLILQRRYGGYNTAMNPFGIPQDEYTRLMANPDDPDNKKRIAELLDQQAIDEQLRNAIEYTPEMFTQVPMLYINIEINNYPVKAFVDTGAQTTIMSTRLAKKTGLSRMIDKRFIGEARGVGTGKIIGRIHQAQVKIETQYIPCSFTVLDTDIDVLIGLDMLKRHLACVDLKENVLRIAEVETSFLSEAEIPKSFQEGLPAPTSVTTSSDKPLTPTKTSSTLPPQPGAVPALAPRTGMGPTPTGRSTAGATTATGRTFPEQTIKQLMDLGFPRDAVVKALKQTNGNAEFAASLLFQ
In short: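 S. cerevisiae Ddi1 was expressed from pVTL260 in DDI1-knockout Y16141, transformed by lithium acetate. Colony precultured overnight at 30°C in selective minimal medium, then shaken 48 h at 30°C to A600 ~2 with or without inhibitor (25 μM, or a titration).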

[2] = test system: wild-type S. cerevisiae BY4742; assay: Proteinase inhibitor assay; type: cell-based; settings: Saccharomyces cerevisiae, read-out: BY4742, inhibition at 25 μM (%)
In short: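 Wild-type BY4742 colony precultured overnight at 30°C in selective minimal medium, then shaken 48 h at 30°C to A600 ~2 with or without 25 μM inhibitor. Cells pelleted by centrifugation. Supernatant protein measured by RC DC assay with BSA standard and expressed as mg secreted per mg dry weight of pellet dried at 100°C. n=6.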

[3] = biological target: T2, human Ddi1 (Homo sapiens, UniProt Q8WTU0); assay: Proteinase inhibitor assay; type: cell-based; settings: for inhibition at 25 µM: read-out: Y16141 human, Inhibition at 25 μM (%)
T2 sequence (Q8WTU0 1-396): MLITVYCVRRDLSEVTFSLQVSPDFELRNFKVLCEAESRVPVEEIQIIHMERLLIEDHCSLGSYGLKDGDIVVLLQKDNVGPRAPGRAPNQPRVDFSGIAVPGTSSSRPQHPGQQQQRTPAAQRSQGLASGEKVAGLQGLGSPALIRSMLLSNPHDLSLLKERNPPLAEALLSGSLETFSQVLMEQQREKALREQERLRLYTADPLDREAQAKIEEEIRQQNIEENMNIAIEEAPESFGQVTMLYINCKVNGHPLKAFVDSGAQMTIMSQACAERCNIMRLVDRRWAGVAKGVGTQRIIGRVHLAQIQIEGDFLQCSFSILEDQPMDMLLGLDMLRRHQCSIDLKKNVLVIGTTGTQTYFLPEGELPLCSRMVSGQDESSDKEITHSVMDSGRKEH
In short: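 Yeast DDI1-knockout Y16141 (BY4742 derivative) carrying the human Ddi1 ortholog in pVTL260, grown in selective minimal medium. Cultures shaken 48 h at 30°C to A600 ~2 with or without inhibitor (25 μM, or titrated). Supernatant protein measured against a BSA standard and expressed per mg dried-pellet weight. IC50 from a 4-parameter logistic fit. Means ± se, n=6.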

[4] = biological target: T3, Leishmania Ddi1 (Leishmania major, UniProt I7HUG0); assay: Proteinase inhibitor assay; type: cell-based, L. major; settings: for inhibition at 25 µM: read-out: Y16141 Leishmania, Inhibition at 25 μM (%)
T3 sequence (I7HUG0 148-390): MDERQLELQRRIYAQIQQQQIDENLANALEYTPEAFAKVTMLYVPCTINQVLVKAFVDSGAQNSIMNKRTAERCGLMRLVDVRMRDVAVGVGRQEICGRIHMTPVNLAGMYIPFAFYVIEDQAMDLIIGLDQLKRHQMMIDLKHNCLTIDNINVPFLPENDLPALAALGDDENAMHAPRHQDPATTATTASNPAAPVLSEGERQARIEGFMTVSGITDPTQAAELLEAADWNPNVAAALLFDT

[5] = test system: L. major; settings: read-out: IC50, growth inhibition in L. major; parasites in culture; cited from earlier work
[6] = test system: Y16141 cells transformed with pVTL260 plasmid; assay: Yeast cell morphology, knockout yeast transformed with plasmid alone; type: cell-based, S. cerevisiae; settings: 25 μM inhibitor
In short: (§1)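 DDI1-knockout Y16141 carried pVTL260, either alone or encoding full-length Ddi1 orthologs, introduced by lithium acetate transformation. Grown 24 h at 30°C in selective minimal medium with or without 25 μM inhibitor. Morphology examined by phase-contrast microscopy at ×100, with images captured digitally. Fraction of cells with greatly enlarged morphology was recorded.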

[7] = test system: L. amazonensis; settings: read-out: IC50, inhibition of cellular growth and multiplication with L. amazonensis; parasites in culture; cited from earlier work
[8] = test system: Y16141 cells expressing human ortholog of Ddi1; assay: Yeast cell morphology, Y16141 with human Ddi1 construct; type: cell-based, S. cerevisiae; settings: 25 μM inhibitor; yeast transformed to express the human ortholog of Ddi1
In short: as §1

[9] = test system: Y16141 cells expressing Saccharomyces Ddi1; assay: Yeast cell morphology, Y16141 with Saccharomyces Ddi1 construct; type: cell-based, S. cerevisiae; settings: 25 μM inhibitor, 24 h
In short: as §1

[10] = test system: L. infantum; settings: cited from earlier work
[11] = test system: Y16141 cells expressing L. major Ddi1 ortholog; assay: Yeast cell morphology, Y16141 with Leishmania Ddi1 construct; type: cell-based, S. cerevisiae; settings: 25 μM inhibitor, 24 h
In short: as §1

[12] = test system: Leishmania donovani; settings: cited from earlier work

| Structure (SMILES) | inhibition at 25 µM [1] | inhibition at 25 µM [2] | inhibition at 25 µM [3] | IC50 [4] | inhibition at 25 µM [4] | IC50 [5] | IC50 [1] | effect on cell morphology [6] | IC50 [7] | effect on cell morphology [8] | cells with greatly enlarged morphologies (% of cells) [9] | IC50 [3] | sensitivity of L. infantum [10] | cells with greatly enlarged morphologies (% of cells) [11] | Hill slope factor ([4]; Y16141 expressing the L. major Ddi1 ortholog, Eq. 1 fit) | sensitivity of Leishmania donovani [12] |
| --- | --- | --- | --- | --- | --- | --- | --- | --- | --- | --- | --- | --- | --- | --- | --- | --- |
| CC(C)(C)NC(=O)[C@@H]1CN(Cc2cccnc2)CCN1C[C@@H](O)C[C@@H](Cc1ccccc1)C(=O)N[C@H]1c2ccccc2C[C@H]1O [Indinavir] | 24% | 36% | 38% | 3 ± 0.2 µM | 100% | 8 µM | – | – | – | – | – | – | – | – | – | – |
| CC(C)CN(C[C@@H](O)[C@H](Cc1ccccc1)NC(=O)O[C@H]1CCOC1)S(=O)(=O)c1ccc(N)cc1 [Amprenavir] | 95% | 91% | 9% | 5.7 ± 0.7 µM | 100% | – | 2.8 ± 0.2 µM | no effects | 62 µM | no effects | ~75 % of cells | – | – | – | – | – |
| CC(C)(C)NC(=O)[C@@H]1C[C@@H]2CCCC[C@@H]2CN1C[C@@H](O)[C@H](Cc1ccccc1)NC(=O)[C@H](CC(N)=O)NC(=O)c1ccc2ccccc2n1 [Saquinavir] | 24% | 31% | 18% | 2.8 ± 0.3 µM | 100% | 7 µM | – | – | – | – | – | – | – | – | – | – |
| Cc1cccc(C)c1OCC(=O)N[C@@H](Cc1ccccc1)[C@@H](O)C[C@H](Cc1ccccc1)NC(=O)[C@H](C(C)C)N1CCCNC1=O [Lopinavir] | 6% | 6% | 0% | 56 ± 4 µM | 38% | – | – | – | 16 µM | – | – | – | – | – | – | – |
| CC(C)c1nc(CN(C)C(=O)N[C@H](C(=O)N[C@@H](Cc2ccccc2)C[C@H](O)[C@H](Cc2ccccc2)NC(=O)OCc2cncs2)C(C)C)cs1 [Ritonavir] | 0% | 1% | 3% | – | 22% | – | – | – | – | – | – | – | – | – | – | – |
| CCC[C@@]1(CCc2ccccc2)CC(O)=C([C@H](CC)c2cccc(NS(=O)(=O)c3ccc(C(F)(F)F)cn3)c2)C(=O)O1 [Tipranavir] | 86% | 58% | 90% | 2.9 ± 0.2 µM | 97% | – | – | – | – | – | – | 1.5 ± 0.2 µM | – | – | – | – |
| Cc1c(O)cccc1C(=O)N[C@@H](CSc1ccccc1)[C@H](O)CN1C[C@H]2CCCC[C@H]2C[C@H]1C(=O)NC(C)(C)C [Nelfinavir] | 40% | 50% | 97% | 0.44 ± 0.03 µM | 100% | – | – | no effects | 15 µM | no effects | – | 3.4 ± 0.4 µM | tens of micromolar range | ~95 % of cells | 0.72 ± 0.04 | tens of micromolar range |
